Tests used:
[1] = Cytotoxicity against wild type mouse BA/F3 cells assessed as inhibition of cell proliferation after 48 hrs by luciferase reporter gene assay in presence of recombinant mouse IL3; assay type: functional, cell-based; details: BaF3, 48 h
How it was run: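 Parental wild-type Ba/F3 cells grown with IL-3; proliferation assay, IC50 in μM.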

[2] = target: Tyrosine-protein kinase JAK2 (Homo sapiens, UniProt O60674); test: Inhibition of Tel-fused JAK2 (unknown origin) expressed in mouse BA/F3 cells after 48 hrs by luciferase reporter gene assay in absence of recombinant mouse IL3; assay type: cell-based; details: baf3
Sequence of Tyrosine-protein kinase JAK2 (O60674 whole entry, looked up, the tested form may be a part): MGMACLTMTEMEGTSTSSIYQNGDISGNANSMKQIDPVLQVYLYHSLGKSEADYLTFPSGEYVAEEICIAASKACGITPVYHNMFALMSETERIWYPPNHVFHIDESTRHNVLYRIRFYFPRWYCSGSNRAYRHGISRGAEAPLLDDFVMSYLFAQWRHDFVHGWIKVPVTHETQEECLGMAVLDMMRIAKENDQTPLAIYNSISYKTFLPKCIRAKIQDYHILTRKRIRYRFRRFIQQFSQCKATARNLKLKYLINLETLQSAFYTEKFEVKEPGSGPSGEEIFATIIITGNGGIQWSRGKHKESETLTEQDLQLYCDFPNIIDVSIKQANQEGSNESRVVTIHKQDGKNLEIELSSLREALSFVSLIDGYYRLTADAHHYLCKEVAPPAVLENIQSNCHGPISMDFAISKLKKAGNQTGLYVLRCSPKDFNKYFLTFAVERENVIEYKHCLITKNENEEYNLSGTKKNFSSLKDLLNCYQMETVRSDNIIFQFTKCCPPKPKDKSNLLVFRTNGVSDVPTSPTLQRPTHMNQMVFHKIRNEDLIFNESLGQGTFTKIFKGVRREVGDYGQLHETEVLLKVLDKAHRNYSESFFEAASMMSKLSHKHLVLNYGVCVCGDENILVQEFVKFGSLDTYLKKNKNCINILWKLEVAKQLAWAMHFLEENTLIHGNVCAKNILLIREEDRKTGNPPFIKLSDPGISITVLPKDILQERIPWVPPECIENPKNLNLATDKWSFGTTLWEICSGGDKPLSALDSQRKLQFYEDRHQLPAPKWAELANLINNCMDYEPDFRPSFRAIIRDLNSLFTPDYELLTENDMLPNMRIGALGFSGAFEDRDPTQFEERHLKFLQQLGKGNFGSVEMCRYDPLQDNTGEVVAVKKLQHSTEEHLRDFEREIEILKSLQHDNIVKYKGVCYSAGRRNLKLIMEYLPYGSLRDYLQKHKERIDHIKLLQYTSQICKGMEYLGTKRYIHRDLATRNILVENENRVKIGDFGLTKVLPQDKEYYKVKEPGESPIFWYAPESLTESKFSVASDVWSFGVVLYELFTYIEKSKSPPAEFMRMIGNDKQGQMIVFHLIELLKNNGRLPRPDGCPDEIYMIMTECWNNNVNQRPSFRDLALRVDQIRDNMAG

[3] = Plasma clearance in Sprague-Dawley rat at 3 mg/kg, iv and 10 mg/kg, po; assay type: ADME, organism-based
How it was run: (§1)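 Male Sprague–Dawley rats dosed intravenously at 3 mg/kg and orally at 10 mg/kg, each as a solution in 75% PEG300/25% D5W. Plasma sampled for clearance, Vss, T1/2, oral AUC, Cmax and oral bioavailability F(%).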

[4] = Volume of distribution at steady state in Sprague-Dawley rat at 3 mg/kg, iv and 10 mg/kg, po; assay type: ADME, organism-based; details: in vivo, read-out: Vdss; how it was run: as §1
[5] = Half life in Sprague-Dawley rat at 3 mg/kg, iv and 10 mg/kg, po; assay type: ADME, organism-based; details: in vivo; how it was run: as §1
[6] = AUC in Sprague-Dawley rat at 10 mg/kg, po; assay type: ADME, organism-based; details: in vivo; how it was run: as §1
[7] = Cmax in Sprague-Dawley rat at 10 mg/kg, po; assay type: ADME, organism-based; design: dose 10 mg/kg, route oral; details: in vivo; how it was run: as §1
[8] = Oral bioavailability in Sprague-Dawley rat at 10 mg/kg; assay type: ADME, organism-based; details: in vivo; how it was run: as §1
Rattus norvegicus [9] = test: Plasma clearance in Sprague-Dawley rat at 3 mg/kg, iv and 10 mg/kg, po relative to hepatic blood flow; assay type: ADME, organism-based; details: in vivo
[10] = Ratio of AUC in brain to AUC in plasma of Balb/C mouse at 20 mg/kg, po; assay type: ADME, organism-based; details: brain and plasma, read-out: Ratio AUC
[11] = Ratio of Cmax in brain to Cmax in plasma of Balb/C mouse at 20 mg/kg, po; assay type: ADME, organism-based; details: brain and plasma, read-out: BPR
[12] = Plasma clearance in Wistar rat at 3 mg/kg, iv and 10 mg/kg, po; assay type: ADME, organism-based
How it was run: (§2)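 Male Wistar rats given 3 mg/kg IV and 10 mg/kg PO, formulated as a solution in 75% PEG300/25% D5W. Plasma PK parameters derived: CL, Vss, T1/2, AUC and Cmax after oral dosing, and F(%).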

[13] = Volume of distribution at steady state in Wistar rat at 3 mg/kg, iv and 10 mg/kg, po; assay type: ADME, organism-based; details: in vivo, read-out: Vdss; how it was run: as §2
[14] = Half life in Wistar rat at 3 mg/kg, iv and 10 mg/kg, po; assay type: ADME, organism-based; details: in vivo; how it was run: as §2
[15] = AUC in Wistar rat at 10 mg/kg, po; assay type: ADME, organism-based; details: in vivo; how it was run: as §2
[16] = Cmax in Wistar rat at 10 mg/kg, po; assay type: ADME, organism-based; design: dose 10 mg/kg, route oral; details: in vivo; how it was run: as §2
[17] = Oral bioavailability in Wistar rat at 10 mg/kg; assay type: ADME, organism-based; details: in vivo; how it was run: as §2
Rattus norvegicus [18] = test: Plasma clearance in Wistar rat at 3 mg/kg, iv and 10 mg/kg, po relative to hepatic blood flow; assay type: ADME, organism-based; details: in vivo
KM12 [19] = test: Antitumor activity against human KM12 cells xenografted in CRL RNU nude rat assessed as induction of tumor regression at 50 mg/kg, po bid administered for 14 days relative to vehicle-treated control; assay type: functional
How it was run: (§3)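 Female CRL RNU nude rats transplanted with KM12 tumor tissue; dosing started 10 days postimplant, twice daily for 14 days at 6.25, 12.5, 25 or 50 mg/kg alongside vehicle. Efficacy read as tumor volume.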

KM12 [20] = test: Antitumor activity against human KM12 cells xenografted in po dosed CRL RNU nude rat assessed as tumor growth inhibition administered as bid for 14 days; assay type: functional, organism-based; how it was run: as §3
Rattus norvegicus [21] = test: Toxicity in CRL RNU nude rat xenografted with human KM12 cells assessed as increase in body weight at 25 to 50 mg/kg, po bid administered for 14 days measured on day 14 post last dose; assay type: organism-based; details: in vivo, 336 h
[22] = target: BDNF/NT-3 growth factors receptor (Homo sapiens, UniProt Q16620); test: Inhibition of TRKB (unknown origin) by scintillation proximity assay
Sequence of BDNF/NT-3 growth factors receptor (Q16620 whole entry): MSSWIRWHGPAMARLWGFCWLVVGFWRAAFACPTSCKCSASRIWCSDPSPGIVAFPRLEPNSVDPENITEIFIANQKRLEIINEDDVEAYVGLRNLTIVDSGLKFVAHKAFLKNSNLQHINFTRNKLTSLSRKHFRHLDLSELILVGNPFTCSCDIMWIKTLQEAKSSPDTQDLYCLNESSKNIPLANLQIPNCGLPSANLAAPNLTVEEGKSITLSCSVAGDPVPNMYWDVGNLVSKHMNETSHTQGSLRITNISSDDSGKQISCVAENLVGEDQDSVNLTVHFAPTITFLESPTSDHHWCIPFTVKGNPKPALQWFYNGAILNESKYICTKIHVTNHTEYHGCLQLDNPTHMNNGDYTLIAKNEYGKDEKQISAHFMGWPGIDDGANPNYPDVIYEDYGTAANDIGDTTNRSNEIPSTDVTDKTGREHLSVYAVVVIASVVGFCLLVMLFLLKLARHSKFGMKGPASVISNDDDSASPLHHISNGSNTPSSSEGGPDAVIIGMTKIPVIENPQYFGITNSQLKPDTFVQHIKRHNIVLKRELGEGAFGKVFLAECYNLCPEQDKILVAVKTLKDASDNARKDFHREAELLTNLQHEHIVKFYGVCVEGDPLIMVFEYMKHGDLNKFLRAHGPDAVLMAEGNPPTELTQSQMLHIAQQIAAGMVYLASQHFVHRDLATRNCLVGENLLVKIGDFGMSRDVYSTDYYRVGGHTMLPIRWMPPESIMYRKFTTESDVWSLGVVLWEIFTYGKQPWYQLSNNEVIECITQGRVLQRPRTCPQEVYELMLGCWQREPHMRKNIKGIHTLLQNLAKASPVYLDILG
How it was run: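 TRKB biochemical inhibition measured by scintillation proximity assay; IC50 reported.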

## N#Cc1ccc(-c2cnc3ccc(NCc4cccc(F)c4)nn23)cc1
[1]
  IC50: 3.92 µM

## O=C(Nc1ccc(-c2cnc3ccc(NCc4cccc(F)c4)nn23)cc1)C1CCOCC1
[1]
  IC50: 3 µM

## N#Cc1cccc(-c2cnc3ccc(NCc4ccccc4)nn23)c1
[1]
  IC50: > 10 µM

## Fc1cccc([C@H]2CCCN2c2ccc3ncc(-c4ccccn4)n3n2)c1
[1]
  IC50: > 10 µM
[2]
  IC50: 6.7 µM

## CN(Cc1ccccc1)c1ccc2ncc(-c3ccc(C#N)cc3)n2n1
[1]
  IC50: 5.89 µM

## OC1CCN(c2cccc(-c3cnc4ccc(N5CCC[C@@H]5c5cccc(F)c5)nn34)n2)CC1
[1]
  IC50: > 10 µM
[3]
  clearance: 56.9 mL/min/kg
[4]
  Vd: 2.3 L/kg
[5]
  half-life: 49.8 min
[6]
  AUC: 0.659 µM·h
[7]
  Cmax: 110 nM
[8]
  bioavailability: 10%
Rattus norvegicus [9]
  CL: 100%

## COc1ccccc1CNc1ccc2ncc(-c3ccc(C#N)cc3)n2n1
[1]
  IC50: 1.01 µM

## O=C(O)CN1CCN(c2cc(-c3cnc4ccc(N5CCC[C@@H]5c5cccc(F)c5)nn34)ccn2)CC1
[1]
  IC50: 4.79 µM
[3]
  clearance: 45.5 mL/min/kg
[4]
  Vd: 2.4 L/kg
[5]
  half-life: 54 min
[6]
  AUC: 1.9 µM·h
[7]
  Cmax: 250 nM
[8]
  bioavailability: 26%
Rattus norvegicus [9]
  CL: 82%
[10]
  Kp: 0.8
[11]
  Kp: 0.8
[2]
  IC50: 2.7 µM

## OCc1ccc(-c2cnc3ccc(NCc4cccc(F)c4)nn23)cc1
[1]
  IC50: 1.92 µM

## N#Cc1ccc(-c2cnc3ccc(N4CCC[C@H]4c4cccc(F)c4)nn23)cc1
[1]
  IC50: 9.23 µM

## N#Cc1ccc(-c2cnc3ccc(N4CCCC4c4cccc(F)c4)nn23)cc1 (racemic)
[1]
  IC50: > 10 µM

## OC1CCN(c2cc(-c3cnc4ccc(N5CCC[C@@H]5c5cccc(F)c5)nn34)ccn2)CC1
[1]
  IC50: 5.91 µM
[12]
  clearance: 45.2 mL/min/kg
[13]
  Vd: 4.9 L/kg
[14]
  half-life: 96 min
[15]
  AUC: 1.88 µM·h
[16]
  Cmax: 215 nM
[17]
  bioavailability: 27%
Rattus norvegicus [18]
  CL: 82%
[10]
  Kp: 0.2
[11]
  Kp: 0.2
[2]
  IC50: 5.6 µM
KM12 [19]
  Activity: 20%
KM12 [20]
  TGI: Dose-dependent effect
Rattus norvegicus [21]
  Activity: Toxic

## NS(=O)(=O)c1ccc(-c2cnc3ccc(NCc4cccc(F)c4)nn23)cc1
[1]
  IC50: 2.53 µM

## N#Cc1ccc(-c2cnc3ccc(N4CCOCC4c4cccc(F)c4)nn23)cc1 (racemic)
[1]
  IC50: > 10 µM

## N#Cc1ccc(-c2cnc3ccc(N4CCCCC4c4cccc(F)c4)nn23)cc1 (racemic)
[1]
  IC50: > 10 µM

## N#Cc1ccc(-c2cnc3ccc(NCc4ccccc4)nn23)cc1
[22]
  IC50: 0.083 µM
[1]
  IC50: 7.13 µM
[2]
  IC50: 4.7 µM

## N#Cc1ccc(-c2cnc3ccc(N4CCC[C@@H]4c4cccc(F)c4)nn23)cc1
[1]
  IC50: > 10 µM

— ChEMBL document CHEMBL3580662, “(R)-2-Phenylpyrrolidine Substituted Imidazopyridazines: A New Class of Potent and Selective Pan-TRK Inhibitors” (ACS Med Chem Lett, 2015)
